Test results published in ChEMBL document CHEMBL4043297, “Synthesis and Structure-Activity Relationships of the Novel Antimalarials 5-Pyridinyl-4(1 H)-Pyridones” (J Med Chem, 2018).
pIC50: −log10 of the molar value.

Columns and labels:
[1] = tested on: Plasmodium falciparum; assay: Antimalarial activity against Plasmodium falciparum 3D7A infected in human RBC after 48 hrs by [3H]-hypoxanthine incorporation assay; type: functional
[2] = biological target: serum albumin (Homo sapiens, UniProt P02768); assay: Binding affinity to human serum albumin by HPLC method; type: ADME; settings: read-out: PB (converted)
[3] = Volume of distribution in CD1 mouse at 0.195 mg/kg, iv as bolus dose by LC-MS/MS method; type: ADME, organism-based; settings: in vivo
Method in brief: (§1)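 Specific pathogen-free female CD1 (Hsd:ICR) mice, 8–10 weeks old, housed in the institutional animal facility. Each compound was given intravenously at a low dose and orally at a higher dose. Vd, clearance, t1/2, Cmax, Tmax, AUC0-t, AUC∞ and %F were derived from plasma exposure after each route.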

[4] = Clearance in CD1 mouse at 0.195 mg/kg, iv as bolus dose by LC-MS/MS method; type: ADME, organism-based; settings: in vivo
Method in brief: (§2)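 Specific pathogen-free female CD1 (Hsd:ICR) mice, 8 to 10 weeks old. Each compound was given as an intravenous dose and an oral dose at the levels listed. Parameters reported: Vd, clearance, t1/2, Cmax, Tmax, AUC0-t, AUC∞ and %F.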

[5] = Half life in CD1 mouse at 0.195 mg/kg, iv as bolus dose by LC-MS/MS method; type: ADME, organism-based; settings: in vivo; method in brief: as §2
[6] = Cmax in CD1 mouse at 9.354 mg/kg administered via oral gavage by LC-MS/MS method; type: ADME, organism-based; set-up: dose 9.354 mg/kg, route oral; settings: in vivo; method in brief: as §2
[7] = Tmax in CD1 mouse at 9.354 mg/kg administered via oral gavage by LC-MS/MS method; type: ADME, organism-based; settings: in vivo; method in brief: as §1
[8] = AUC (0 to t) in CD1 mouse at 9.354 mg/kg administered via oral gavage by LC-MS/MS method; type: ADME, organism-based; settings: in vivo; method in brief: as §2
[9] = AUC (infinity) in CD1 mouse at 9.354 mg/kg administered via oral gavage by LC-MS/MS method; type: ADME, organism-based; set-up: dose 9.354 mg/kg, route oral, time infinity; settings: in vivo; method in brief: as §2
[10] = Oral bioavailability in CD1 mouse at 9.354 mg/kg administered via gavage by LC-MS/MS method; type: ADME, organism-based; settings: in vivo; method in brief: as §1
[11] = tested on: Plasmodium yoelii; assay: Schizontocidal activity against Plasmodium yoelii infected in CD1 mouse administered via oral gavage as qd for 4 days starting 1 hr post infection by YOYO-1 dye-based flow cytometric method; type: functional
Method in brief: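 Blood schizontocidal activity was tested in a modified 4-day suppressive test in mice infected with P. yoelii. Four oral doses were given by gavage over four days.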

[12] = Volume of distribution in CD1 mouse at 0.211 mg/kg, iv as bolus dose by LC-MS/MS method; type: ADME, organism-based; settings: in vivo; method in brief: as §1
[13] = Clearance in CD1 mouse at 0.211 mg/kg, iv as bolus dose by LC-MS/MS method; type: ADME, organism-based; settings: in vivo; method in brief: as §2
[14] = Half life in CD1 mouse at 0.211 mg/kg, iv as bolus dose by LC-MS/MS method; type: ADME, organism-based; settings: in vivo; method in brief: as §2
[15] = Cmax in CD1 mouse at 8.366 mg/kg administered via oral gavage by LC-MS/MS method; type: ADME, organism-based; set-up: dose 8.366 mg/kg, route oral; settings: in vivo; method in brief: as §2
[16] = Tmax in CD1 mouse at 8.366 mg/kg administered via oral gavage by LC-MS/MS method; type: ADME, organism-based; settings: in vivo; method in brief: as §1
[17] = AUC (0 to t) in CD1 mouse at 8.366 mg/kg administered via oral gavage by LC-MS/MS method; type: ADME, organism-based; settings: in vivo; method in brief: as §2
[18] = AUC (infinity) in CD1 mouse at 8.366 mg/kg administered via oral gavage by LC-MS/MS method; type: ADME, organism-based; set-up: dose 8.366 mg/kg, route oral, time infinity; settings: in vivo; method in brief: as §2
[19] = Oral bioavailability in CD1 mouse at 8.366 mg/kg administered via gavage by LC-MS/MS method; type: ADME, organism-based; settings: in vivo; method in brief: as §1
[20] = Volume of distribution in CD1 mouse at 0.17 mg/kg, iv as bolus dose by LC-MS/MS method; type: ADME, organism-based; settings: in vivo; method in brief: as §1
[21] = Clearance in CD1 mouse at 0.17 mg/kg, iv as bolus dose by LC-MS/MS method; type: ADME, organism-based; settings: in vivo; method in brief: as §2
[22] = Half life in CD1 mouse at 0.17 mg/kg, iv as bolus dose by LC-MS/MS method; type: ADME, organism-based; settings: in vivo; method in brief: as §2
[23] = Cmax in CD1 mouse at 10.757 mg/kg administered via oral gavage by LC-MS/MS method; type: ADME, organism-based; set-up: dose 10.757 mg/kg, route oral; settings: in vivo, 10.76 mg/kg; method in brief: as §2
[24] = Tmax in CD1 mouse at 10.757 mg/kg administered via oral gavage by LC-MS/MS method; type: ADME, organism-based; settings: in vivo; method in brief: as §1
[25] = AUC (0 to t) in CD1 mouse at 10.757 mg/kg administered via oral gavage by LC-MS/MS method; type: ADME, organism-based; settings: in vivo; method in brief: as §2
[26] = AUC (infinity) in CD1 mouse at 10.757 mg/kg administered via oral gavage by LC-MS/MS method; type: ADME, organism-based; set-up: dose 10.757 mg/kg, route oral, time infinity; settings: in vivo, 10.76 mg/kg; method in brief: as §2
[27] = Oral bioavailability in CD1 mouse at 10.757 mg/kg administered via gavage by LC-MS/MS method; type: ADME, organism-based; settings: in vivo; method in brief: as §2
[28] = Volume of distribution in CD1 mouse at 0.192 mg/kg, iv as bolus dose by LC-MS/MS method; type: ADME, organism-based; settings: in vivo; method in brief: as §1
[29] = Clearance in CD1 mouse at 0.192 mg/kg, iv as bolus dose by LC-MS/MS method; type: ADME, organism-based; settings: in vivo; method in brief: as §2
[30] = Half life in CD1 mouse at 0.192 mg/kg, iv as bolus dose by LC-MS/MS method; type: ADME, organism-based; settings: in vivo; method in brief: as §2
[31] = Cmax in CD1 mouse at 10.36 mg/kg administered via oral gavage by LC-MS/MS method; type: ADME, organism-based; set-up: dose 10.36 mg/kg, route oral; settings: in vivo; method in brief: as §2
[32] = Tmax in CD1 mouse at 10.36 mg/kg administered via oral gavage by LC-MS/MS method; type: ADME, organism-based; settings: in vivo; method in brief: as §1
[33] = AUC (0 to t) in CD1 mouse at 10.36 mg/kg administered via oral gavage by LC-MS/MS method; type: ADME, organism-based; settings: in vivo; method in brief: as §2
[34] = AUC (infinity) in CD1 mouse at 10.36 mg/kg administered via oral gavage by LC-MS/MS method; type: ADME, organism-based; set-up: dose 10.36 mg/kg, route oral, time infinity; settings: in vivo; method in brief: as §2
[35] = Oral bioavailability in CD1 mouse at 10.36 mg/kg administered via gavage by LC-MS/MS method; type: ADME, organism-based; settings: in vivo; method in brief: as §2

Sequence of serum albumin (P02768 whole entry): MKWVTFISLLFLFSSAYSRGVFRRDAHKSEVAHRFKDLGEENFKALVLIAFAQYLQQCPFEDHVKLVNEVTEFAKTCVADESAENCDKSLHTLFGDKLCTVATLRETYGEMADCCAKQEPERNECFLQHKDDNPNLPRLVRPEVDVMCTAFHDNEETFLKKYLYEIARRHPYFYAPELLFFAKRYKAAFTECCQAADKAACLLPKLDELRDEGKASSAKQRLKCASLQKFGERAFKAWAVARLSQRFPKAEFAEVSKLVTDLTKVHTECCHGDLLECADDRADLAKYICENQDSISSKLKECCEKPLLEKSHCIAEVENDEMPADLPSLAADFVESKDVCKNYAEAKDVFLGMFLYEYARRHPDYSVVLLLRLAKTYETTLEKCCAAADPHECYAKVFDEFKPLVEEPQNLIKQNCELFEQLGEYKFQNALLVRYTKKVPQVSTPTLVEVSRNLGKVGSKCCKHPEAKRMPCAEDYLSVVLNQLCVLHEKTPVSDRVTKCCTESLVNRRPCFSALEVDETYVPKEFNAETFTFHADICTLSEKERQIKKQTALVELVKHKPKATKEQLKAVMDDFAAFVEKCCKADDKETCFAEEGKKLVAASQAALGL

## Cc1[nH]c(C)c(-c2ccc(-c3cccc(C(F)(F)F)c3)nc2)c(=O)c1Cl
[1]
  pIC50: 7.40
[2]
  fraction unbound: 0.05
[3]
  Vd: 0.68 L/kg
[4]
  clearance: 0.0912 L/h/kg
[5]
  half-life: 5.13 h
[6]
  Cmax: 2.47 µg/mL
[7]
  Tmax: 3 h
[8]
  AUC(0-t): 39.5 µg·h/mL
[9]
  AUC(0-inf): 39.5 µg·h/mL
[10]
  bioavailability: 38.7%
[11]
  ED50: 1.2 mg/kg

## Cc1[nH]c(C)c(-c2ccc(Oc3ccc(OC(F)(F)F)cc3)nc2)c(=O)c1Cl
[1]
  pIC50: 7.48

## Cc1[nH]c(C)c(-c2ccc(-c3ccc(S(C)(=O)=O)cc3)nc2)c(=O)c1Br
[1]
  pIC50: 6.54

## Cc1[nH]c(C)c(-c2ccc(C#Cc3ccc(C(F)(F)F)cc3)nc2)c(=O)c1Cl
[1]
  pIC50: 7.01

## Cc1[nH]c(C)c(-c2ccc(OCc3ccccc3C(F)(F)F)nc2)c(=O)c1Br
[1]
  pIC50: 7.96

## Cc1[nH]c(C)c(-c2ccc(OCc3cc(F)cc(F)c3)nc2)c(=O)c1Br
[1]
  pIC50: 7.40

## Cc1[nH]c(C)c(-c2ccc(-c3ccc(Cl)cc3)nc2)c(=O)c1Br
[1]
  pIC50: 6.96

## Cc1[nH]c(C)c(-c2ccc(-c3ccc(C(F)(F)F)cc3Cl)nc2)c(=O)c1Cl
[1]
  pIC50: 8.70
[2]
  fraction unbound: 0.05
[12]
  Vd: 1.24 L/kg
[13]
  clearance: 0.0666 L/h/kg
[14]
  half-life: 12.8 h
[15]
  Cmax: 1.69 µg/mL
[16]
  Tmax: 10 h
[17]
  AUC(0-t): 37.4 µg·h/mL
[18]
  AUC(0-inf): 37.5 µg·h/mL
[19]
  bioavailability: 30%
[11]
  ED50: 0.33 mg/kg

## Cc1[nH]c(C)c(-c2ccc(-c3ccc(OC(F)(F)F)cc3)nc2)c(=O)c1Cl
[1]
  pIC50: 7.70
[2]
  fraction unbound: 0.04
[20]
  Vd: 0.85 L/kg
[21]
  clearance: 0.0318 L/h/kg
[22]
  half-life: 18.7 h
[23]
  Cmax: 2.29 µg/mL
[24]
  Tmax: 10 h
[25]
  AUC(0-t): 167 µg·h/mL
[26]
  AUC(0-inf): 187 µg·h/mL
[27]
  bioavailability: 54.9%
[11]
  ED50: 0.15 mg/kg

## Cc1[nH]c(CO)c(Cl)c(=O)c1-c1ccc(Oc2ccc(OC(F)(F)F)cc2)cc1
[1]
  pIC50: 6.88

## Cc1[nH]c(C)c(-c2ccc(OCc3cc(F)cc(F)c3)nc2)c(=O)c1Cl
[1]
  pIC50: 7.10

## Cc1[nH]c(C)c(-c2ccc(OCc3ccc(F)cc3)nc2)c(=O)c1Br
[1]
  pIC50: 8.00

## Cc1[nH]c(C)c(-c2ccc(-c3ccccc3F)nc2)c(=O)c1Cl
[1]
  pIC50: 7.31

## Cc1[nH]c(C)c(-c2ccc(-c3cccc(CO)c3)nc2)c(=O)c1Br
[1]
  pIC50: 6.49

## Cc1[nH]c(C)c(-c2ccc(OCc3cc(C(F)(F)F)cc(C(F)(F)F)c3)nc2)c(=O)c1Cl
[1]
  pIC50: 7.54

## Cc1[nH]c(C)c(-c2ccc(OCc3ccc(C(F)(F)F)cc3)nc2)c(=O)c1Cl
[1]
  pIC50: 8.30

## Cc1[nH]c(C)c(-c2ccc(-c3ccc(OC(F)(F)F)cc3)nc2)c(=O)c1Br
[1]
  pIC50: 7.70
[2]
  fraction unbound: 0.04
[28]
  Vd: 0.91 L/kg
[29]
  clearance: 0.0432 L/h/kg
[30]
  half-life: 14.6 h
[31]
  Cmax: 4.1 µg/mL
[32]
  Tmax: 10 h
[33]
  AUC(0-t): 109 µg·h/mL
[34]
  AUC(0-inf): 118 µg·h/mL
[35]
  bioavailability: 49.1%

## Cc1[nH]c(C)c(-c2ccc(-c3ccc(C(F)(F)F)cc3C(F)(F)F)nc2)c(=O)c1Br
[1]
  pIC50: 8.22

## Cc1[nH]c(C)c(-c2ccc(-c3ccccc3F)nc2)c(=O)c1Br
[1]
  pIC50: 7.19

## Cc1[nH]c(C)c(-c2ccc(-c3ccccc3OC(F)(F)F)nc2)c(=O)c1Cl
[1]
  pIC50: 7.46

## Cc1[nH]c(C)c(-c2ccc(-c3ccc(C#N)cc3)nc2)c(=O)c1Br
[1]
  pIC50: 6.48
